Assay results reported in ChEMBL document CHEMBL4814013, “Scaffold repurposing of fendiline: Identification of potent KRAS plasma membrane localization inhibitors” (Eur J Med Chem, 2021).
The source made the active and inactive calls. No cut-off for these calls is given here.

Tests used:
[1] = tested on: Caco-2; assay: Antiproliferative activity against human Caco-2 cells expressing wild type KRAS assessed as reduction in cell growth incubated for 72 hrs by CyQuant proliferation assay; type: functional, cell-based; settings: Caco-2, 72 h
Outline: (§1)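 Cells seeded in 96-well plates; after 24 h fresh growth medium with 0.1% DMSO vehicle or drug added (highest dose 30 µM for cancer lines), grown 72 h at 37 °C, 5% CO2. Live cell number measured by CyQUANT fluorescence. IC50 from three independent experiments. MEFs were isogenic lines carrying oncogenic BRAF or KRAS.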

[2] = tested on: MDCK; assay: Inhibition of ASM in dog MDCK cells co-expressing recombinant full length mGFP-tagged KRAS G12V mutant and mCherry-CAAX assessed as reduction in plasma membrane localization of KRAS mutant incubated for 48 hrs by confocal microscopic analysis relative to control; type: cell membranes; settings: Canis lupus familiaris
Outline: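 MDCK cells stably co-expressing mGFP-KRAS G12V or mGFP-LactC2 with mCherry-CAAX (HRAS 179–189 C181S/C184S) grown on coverslips in DMEM/10% FBS. Treated 48 h with 0.1% DMSO or graded drug, fixed in 4% paraformaldehyde, then quantitative confocal imaging. Mislocalization scored as the Manders fraction of mCherry-CAAX co-localizing with the GFP probe. IC50 and Emax from three independent experiments.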

[3] = tested on: MIA PaCa-2; assay: Antiproliferative activity against human MIA PaCa-2 cells expressing KRAS mutant assessed as reduction in cell growth incubated for 72 hrs by CyQuant proliferation assay; type: functional, cell-based; settings: MIA PaCa-2, 72 h; outline: as §1
[4] = tested on: HEC-1-A; assay: Antiproliferative activity against human HEC-1-A cells expressing mutant KRAS assessed as reduction in cell growth incubated for 72 hrs by CyQuant proliferation assay; type: functional, cell-based; outline: as §1
[5] = tested on: NCI-H522; assay: Antiproliferative activity against human NCI-H522 cells expressing wild type KRAS assessed as reduction in cell growth incubated for 72 hrs by CyQuant proliferation assay; type: functional, cell-based; settings: NCI-H522, 72 h; outline: as §1
[6] = tested on: SK-CO-1; assay: Antiproliferative activity against human SK-CO-1 cells expressing mutant KRAS assessed as reduction in cell growth incubated for 72 hrs by CyQuant proliferation assay; type: functional, cell-based; settings: SK-CO-1, 72 h; outline: as §1
[7] = tested on: NCI-H1975; assay: Antiproliferative activity against human NCI-H1975 cells expressing wild type KRAS assessed as reduction in cell growth incubated for 72 hrs by CyQuant proliferation assay; type: functional, cell-based; settings: NCI-H1975, 72 h; outline: as §1
[8] = tested on: MDCK; assay: Cytotoxicity against dog MDCK cells at 30 uM; type: functional, cell-based; settings: Canis lupus familiaris
[9] = Antiproliferative activity against human MOH cells expressing KRAS mutant assessed as reduction in cell growth incubated for 72 hrs by CyQuant proliferation assay; type: functional, cell-based; outline: as §1
[10] = tested on: NCI-H1299; assay: Antiproliferative activity against human NCI-H1299 cells expressing wild type KRAS assessed as reduction in cell growth incubated for 72 hrs by CyQuant proliferation assay; type: functional, cell-based; settings: NCI-H1299, 72 h; outline: as §1
[11] = tested on: NCI-H23; assay: Antiproliferative activity against human NCI-H23 cells expressing mutant KRAS assessed as reduction in cell growth incubated for 72 hrs by CyQuant proliferation assay; type: functional, cell-based; settings: NCI-H23, 72 h; outline: as §1
[12] = tested on: BXPC-3; assay: Antiproliferative activity against human BXPC-3 cells expressing wild type KRAS assessed as reduction in cell growth incubated for 72 hrs by CyQuant proliferation assay; type: functional, cell-based; settings: BXPC-3, 72 h; outline: as §1
[13] = tested on: Ishikawa; assay: Antiproliferative activity against human Ishikawa cells expressing wild type KRAS assessed as reduction in cell growth incubated for 72 hrs by CyQuant proliferation assay; type: functional, cell-based; outline: as §1
[14] = Antiproliferative activity against human MPANC96 cells expressing KRAS mutant assessed as reduction in cell growth incubated for 72 hrs by CyQuant proliferation assay; type: functional, cell-based; settings: MPANC96, 72 h; outline: as §1
[15] = tested on: HEC-1B cell line; assay: Antiproliferative activity against human HEC-1B cells expressing mutant KRAS assessed as reduction in cell growth incubated for 72 hrs by CyQuant proliferation assay; type: functional, cell-based; outline: as §1
[16] = tested on: Mus musculus; assay: In vivo inhibition of Ca2+ channel in nu/nu mouse xenografted with human MIA PaCa-2 cells harboring KRAS mutation assessed as blood vessel dialation in tumor at 1 to 5 mg/kg, ip administered once daily for 5 days with 2 days break by immunostaining; type: functional, organism-based; settings: dose 1-5 mg/kg, time 5.0 day
[17] = tested on: MEF; assay: Antiproliferative activity against mouse MEF cells expressing KRAS G12D mutant assessed as reduction in cell growth incubated for 72 hrs by CyQuant proliferation assay; type: functional, cell-based; outline: as §1
[18] = tested on: Caenorhabditis elegans; assay: In vivo inhibition of KRAS signaling in Caenorhabditis elegans lin-1 L1 harboring let60 […] mutant assessed as reduction in multi-vulva phenotype measured after 4 to 5 days culturing in buffer containing Escherichia coli OP50 by DIC/Nomarski microscopic analysis; type: functional, organism-based; settings: dose 0.1-30 µM, time 4-5 day
Outline: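 let-60 (n1046) or lin-1 L1 larvae cultured in M9 buffer with E. coli OP50 plus DMSO vehicle or compound at 0.1, 0.3, 1, 3, 10 or 30 µM. After 4–5 days, adults were scored for multi-vulva by DIC/Nomarski microscopy.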

[19] = tested on: MEF; assay: Antiproliferative activity against mouse MEF cells expressing KRAS G12V mutant assessed as reduction in cell growth incubated for 72 hrs by CyQuant proliferation assay; type: functional, cell-based; outline: as §1
[20] = tested on: MDCK; assay: Inhibition of ASM in dog MDCK cells co-expressing recombinant full length mGFP-tagged KRAS G12V mutant and mCherry-CAAX assessed as reduction in plasma membrane localization of KRAS mutant at 10 uM incubated for 48 hrs followed by incubation with recombinant ASM in continued presence of compound for 60 mins by confocal microscopic analysis; type: cell membranes; settings: Canis lupus familiaris, time 49.0 hrs
Outline: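 MDCK cells stably co-expressing mGFP-KRAS G12V and mCherry-CAAX seeded on glass coverslips and grown 48 h with or without compound. Medium then replaced with fresh medium containing 2 units/mL recombinant ASM, drug continued, for 60 min. Cells mounted in mowiol and imaged by confocal microscopy. Mislocalization scored by Manders coefficient.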

[21] = tested on: Mus musculus; assay: In vivo inhibition of ASM in nu/nu mouse xenografted with human MIA PaCa-2 cells harboring KRAS mutation assessed as increase in SM accumulation in tumor at 12.5 mg/kg, ip administered once daily for 5 days with 2 days break by GFP-lysenin staining based confocal laser microscopy; type: functional, organism-based; settings: time 5.0 day
Outline: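 Sections of MiaPaCa-2 xenograft tumors from i.p.-treated nu/nu mice (12.5 mg/kg) stained with GFP-tagged lysenin to detect sphingomyelin.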

[22] = tested on: MEF; assay: Cytotoxicity against mouse MEF cells expressing BRAF V600E mutant and wild type KRAS assessed as reduction in cell growth incubated for 72 hrs by CyQuant proliferation assay; type: functional, cell-based; outline: as §1
[23] = tested on: Mus musculus; assay: In vivo inhibition of KRAS signaling in nu/nu mouse xenografted with human MIA PaCa-2 cells harboring KRAS mutation assessed as decrease in ERK phosphorylation in tumor at 1 to 5 mg/kg, ip administered once daily for 5 days with 2 days break by immunohistochemistry; type: functional, organism-based; settings: dose 1-5 mg/kg, time 5.0 day
Outline: (§2)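 Paraffin tumor sections of 4–5 µm were deparaffinized and given heat antigen retrieval in 10 mM sodium citrate. Endogenous peroxidase was quenched and sections blocked in 2.5% normal goat serum. Primary antibody (pERK or cleaved caspase 3) applied overnight at 4 °C, biotinylated secondary 1:250 for 45 min at rt, then ABC reagent 30 min and DAB development. Rabbit IgG served as control.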

[24] = target: T1, Sphingomyelin phosphodiesterase (Homo sapiens) (UniProt P17405); assay: Inhibition of human GFP-tagged ASM expressed in dog MDCK cells using sphingomyelin as substrate at 5 uM incubated for 48 hrs by Amplex Red dye based fluorescence analysis; type: cell-based
T1 sequence (whole entry): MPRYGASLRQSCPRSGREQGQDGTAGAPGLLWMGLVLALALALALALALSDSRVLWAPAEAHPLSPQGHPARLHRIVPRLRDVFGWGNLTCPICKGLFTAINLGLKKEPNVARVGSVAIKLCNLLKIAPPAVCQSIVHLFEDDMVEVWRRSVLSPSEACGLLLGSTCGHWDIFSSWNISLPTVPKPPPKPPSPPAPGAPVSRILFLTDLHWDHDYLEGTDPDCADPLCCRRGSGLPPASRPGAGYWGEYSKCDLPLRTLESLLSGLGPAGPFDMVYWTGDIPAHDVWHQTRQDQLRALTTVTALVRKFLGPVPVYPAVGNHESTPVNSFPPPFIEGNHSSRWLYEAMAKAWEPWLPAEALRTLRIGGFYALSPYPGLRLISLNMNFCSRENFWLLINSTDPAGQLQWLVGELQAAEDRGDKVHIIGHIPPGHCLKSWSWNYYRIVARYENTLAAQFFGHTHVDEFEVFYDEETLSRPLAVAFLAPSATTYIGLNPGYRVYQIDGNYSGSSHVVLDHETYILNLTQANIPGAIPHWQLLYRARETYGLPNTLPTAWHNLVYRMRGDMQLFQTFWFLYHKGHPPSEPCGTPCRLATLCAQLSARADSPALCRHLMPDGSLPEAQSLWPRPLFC
Outline: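 MDCK cells stably expressing human SMPD1-GFP treated 48 h at 5 µM. Whole-cell lysate, made without DTT, mixed with 50 mM sodium acetate pH 5.0 plus sphingomyelin and held 1 h at 37 °C. pH then raised to 7.4 with Amplex Red mix (100 µM Amplex Red, 2 U/mL HRP, 0.2 U/mL choline oxidase, 8 U/mL alkaline phosphatase, 100 mM Tris pH 8.0), 60 min at 37 °C. Fluorescence read at Ex 540/Em 590 nm. Controls: 0.1 U/mL SMase (positive), buffer alone (negative).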

[25] = tested on: MIA PaCa-2; assay: Antitumor activity human MIA PaCa-2 cells harboring KRAS mutation xenografted in nu/nu mouse assessed as induction of apoptosis by measuring increase in cleaved caspase 3 level in tumor at 1 to 5 mg/kg, ip administered once daily for 5 days with 2 days break by immunohistochemistry; type: functional, organism-based; settings: dose 1-5 mg/kg, time 5.0 day; outline: as §2
[26] = tested on: MDCK; assay: Reduction in expression of human GFP-tagged ASM transfected in dog MDCK cells at 5 uM incubated for 48 hrs by western blot analysis; type: functional, cell-based; settings: Canis lupus familiaris
Outline: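 SMPD1-GFP-expressing MDCK cells treated 48 h with 5 µM compound, washed in cold PBS and lysed in Tris pH 7.5 buffer with NaF, EGTA, DTT, vanadate, 1% NP40 and protease inhibitors. 20 µg of protein resolved by SDS-PAGE and immunoblotted. Signals detected by enhanced chemiluminescence and quantified by densitometry.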

Row | Compound | IC50 [1] | IC50 [3] | IC50 [4] | IC50 [5] | IC50 [7] | IC50 [9] | IC50 [10] | IC50 [12] | IC50 [13] | IC50 [14] | IC50 [15] | also measured
1 | COc1ccc([C@@H](C)N(CC=C(c2ccccc2)c2ccccc2)CC=C(c2ccccc2)c2ccccc2)cc1 | > 30 µM | > 30 µM | > 30 µM | > 30 µM | > 30 µM | > 30 µM | > 30 µM | > 30 µM | > 30 µM | > 30 µM | > 30 µM | Emax [2]: 0.74; IC50 [6]: > 30 µM; Activity [8]: inactive; IC50 [11]: > 30 µM
2 | CC(NCCC(c1ccccc1)c1ccccc1)c1ccccc1 (configuration not stated) [FENDILINE] | 14.5 µM | 9.2 µM | 9.48 µM | 29.6 µM | > 30 µM | 11.1 µM | 24.3 µM | 28.6 µM | > 30 µM | 10.8 µM | 9.8 µM | inhibition [16]: Active; IC50 [17]: 13.1 µM; inhibition [18]: Dose-Dependent Effect; IC50 [19]: 8.1 µM; inhibition [20]: inactive; inhibition [21]: Active; IC50 [22]: 17.8 µM; inhibition [23]: inactive; inhibition [24]: Active; Activity [25]: inactive; inhibition [26]: inactive
